Assay outcomes: PubChem BioAssay, several laboratories
Calb FLC – C. albicans growth modulation with fluconazole; AID 1979; 300,000 compounds, 0.57% hits; C. albicans CaCi-2 (fluconazole-resistant clinical isolate) + fluconazole, Alamar Blue growth, 48 h; growth inhibition, % (no concentration beside the values);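 active = growth inhibition above about 58% in most replicates, limit read from the data, passing the limit was not always enough; inconclusive = exactly half the replicates above a set limit; inactive = most replicates below a set limit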;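 also: all wells also contain fluconazole at 8 µg/ml as a sub-toxic cotreatment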
Efflux pump inh – antifungal efflux pump inhibition, Nile Red retention; S. cerevisiae Candida pump triplex; inhibition, % at 10 µM; AID 485275; 330,000 compounds, 0.44% hits;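 active = plate passing quality check with inhibition over a set limit, or well fluorescence over plate mean plus 4 SD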;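 also: Nile Red retained in pooled yeast measured as flow cytometry median fluorescence; higher means more Nile Red kept so more efflux inhibition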
TAG inh – inhibitors of triacylglycerol accumulation; H9c2 cells, Nile Red lipid (TAG) fluorescence; cells loaded with 200 µM oleic acid; inhibition, % at 12.5 µM; 230,000 compounds, 0.66% hits; AID 651582;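 active = pattern-corrected inhibition of lipid staining of at least 50% with the nuclear-stain viability signal not falling by more than 50%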
MC4R antag cAMP – antagonists of human melanocortin 4 receptor (MC4R); P32245; 360,000 compounds, 0.48% hits; MC4R-expressing cells, MTII-stimulated cAMP, LANCE TR-FRET; AID 540295; inhibition, % at 6.5 µM;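 active = inhibition above its plate's cutoff, the mean of tested wells on that plate plus 3 SD, cut at about 29% in these data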
Target sequence (P32245 whole entry, looked up): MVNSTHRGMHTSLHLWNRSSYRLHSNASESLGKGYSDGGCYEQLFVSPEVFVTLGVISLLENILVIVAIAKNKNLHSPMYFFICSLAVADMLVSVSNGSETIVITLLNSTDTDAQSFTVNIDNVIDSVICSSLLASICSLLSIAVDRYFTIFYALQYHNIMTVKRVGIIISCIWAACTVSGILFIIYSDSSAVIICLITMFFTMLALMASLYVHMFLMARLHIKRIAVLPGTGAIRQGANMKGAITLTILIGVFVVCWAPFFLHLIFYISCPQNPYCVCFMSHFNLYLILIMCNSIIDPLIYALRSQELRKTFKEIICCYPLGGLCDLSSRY
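Assay system: U2OS cells stably expressing human melanocortin 4 receptor (MC4R) / Dosing: 6.5 µM / Timing: compound 30 min, challenge 1 h, detection 1 h / Measured by: Eu-cAMP/anti-cAMP TR-FRET, emission 671 nm / Replicates: singlicate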
MC4R barr agon – human MC4R agonism via beta-arrestin; P32245; U2OS MC4R beta-arrestin complementation, luminescence; percent of melanotan II response, DMSO zero; activation, % at 8.9 µM; 360,000 compounds, 0.98% hits; AID 540308;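 active = activation above a per-plate cutoff, the mean activation of sample wells on that plate plus 3 SD, cut at about 8% in these data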
GalR3 antagonist – antagonists of human GalR3 | O60755 | HEK293 GalR3-CNG cAMP membrane potential fluorescence; galR3 body fused to GalR1 C-terminus | inhibition, % at 3 µM | 360,000 compounds, 0.44% hits | AID 651719;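 active = inhibition above the screen-wide average plus 3 SD, cut at about 13% in these data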;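 also: forskolin and galanin both at EC90 stimulate the cells; cAMP rise reported by CNG channel membrane potential dye signal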
GalR3 antag conf – confirmation of human galanin receptor 3 antagonists. inhibition, % at 3 µM. HEK293 GalR3 CNG cAMP biosensor, membrane potential fluorescence; galR3 fused to GalR1 carboxy tail; challenged with forskolin and galanin at EC90. shares compounds with GalR3 antagonist. 1,600 compounds, 59% hits;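 active = inhibition above the primary screen's cutoff, the mean inhibition of all screened compounds plus 3 SD, cut at about 13% in these data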
CNG parental – counter-screen for GalR3 antagonists: nonspecific agonists in parental HEK-CNG cells; shares compounds with GalR3 antagonist; HEK293-CNG parental cells, cAMP membrane potential fluorescence; normalised: DMSO wells 0%, forskolin wells 100%; activation, % at 3 µM; 1,600 compounds, 10% hits; AID 652268; in the data active = activation above about 1.3%
Large screens that a line does not name were inactive (follow-up assays come after a bar, where shown). Sampled rows, rich in hits. Any-hit rate of the full collection: about 2.9%.

COc1ccc2c(c1)OC(=O)CC2c1cc(OC)c(OC)c(OC)c1 (stereo not given)	GalR3 antagonist 13 (no result: Calb FLC) | GalR3 antag conf inactive | CNG parental inactive
CCOC(=O)N1CCN(C(=O)C[C@H]2C[C@@]3(C(=O)OC)C(=C[C@H](C(C)C)O[C@@H]3C3CC3)N(Cc3ccccc3)C2=O)CC1	none (no result: Calb FLC, Efflux pump inh, TAG inh, MC4R antag cAMP, MC4R barr agon)
Cc1cc2nc(C(C)(C)C)c(Cc3ccccc3C(F)(F)F)n2c(C)c1Br	none (no result: Calb FLC, Efflux pump inh, TAG inh, MC4R antag cAMP, MC4R barr agon)
CC1(C)CC(=O)C2=C(C1)NC1=C(C(=O)c3ccccc31)C2c1ccc(O)cc1 (stereo not given)	GalR3 antagonist 34 | GalR3 antag conf 60 | CNG parental inactive
O=C1CCC[C@@H]2[C@@H](Cc3ccccc3)[C@H](N3CCN(c4ccccc4)CC3)C[C@@H]3CCN1[C@@H]32	none (no result: Calb FLC, Efflux pump inh)
CCOc1ccc2oc(C(=O)Nc3ccc4c(c3)OCO4)c(C)c2c1	none (no result: TAG inh)
NC(=O)c1cn(-c2ccccc2)nc1-c1cc2ccccc2oc1=O	GalR3 antagonist 108 | GalR3 antag conf 95 | CNG parental inactive
CC(Oc1ccc(Cl)cc1Cl)C(=O)Nc1cccc(O)c1 (stereo not given)	Calb FLC inconclusive, GalR3 antagonist 14 | GalR3 antag conf 15 | CNG parental inactive
CCOC(=O)C1CCCN(C(=O)c2cccc(C(F)(F)F)c2)CC1 (stereo not given)	none (no result: Calb FLC, Efflux pump inh)
CCOc1ccc(-c2[nH]nc3c2C(c2cccnc2)C(C#N)=C(N)O3)cc1 (stereo not given)	GalR3 antagonist 15.9 | GalR3 antag conf inactive | CNG parental inactive
CCCOc1ccc(F)cc1-c1cc(C(=O)NCc2ccccc2OC)[nH]n1	none (no result: Calb FLC, Efflux pump inh)
Cn1c(N)c(C(=O)COC(=O)CC(NC(=O)c2ccccc2Cl)c2ccccc2)c(=O)n(C)c1=O (stereo not given)	GalR3 antagonist 14 (no result: TAG inh) | GalR3 antag conf inactive | CNG parental inactive
O=S(=O)(c1ccccc1)c1ncc(C(F)(F)F)cc1Cl	GalR3 antagonist 15 (no result: Efflux pump inh) | GalR3 antag conf 24 | CNG parental inactive
NNC(=O)Cn1c(-c2nonc2N)nc2ccccc21	none
COc1cccc(CN2C(=O)c3ccccc3S2(=O)=O)c1	none (no result: TAG inh)
CCCc1c(C(=O)N/N=C(\C)c2ccccn2)nnn1-c1nonc1N	none (no result: Calb FLC, Efflux pump inh)
COc1ccc(CN(C)C(=O)c2ccc(OCC(=O)Nc3cccc(C(F)(F)F)c3)c(OC)c2)cc1	GalR3 antagonist 18 (no result: Calb FLC, Efflux pump inh) | GalR3 antag conf 85 | CNG parental inactive
Cc1ccccc1-c1cc(C(=O)Nc2sc(C(=O)OC(C)C)c(C)c2C#N)c2ccccc2n1	GalR3 antagonist 71 (no result: TAG inh) | GalR3 antag conf 100 | CNG parental inactive
COc1cccc2[nH]c3c(N4CCCC(C)C4)ncnc3c12 (stereo not given)	GalR3 antagonist 83.6 (no result: TAG inh) | GalR3 antag conf 94.4 | CNG parental inactive
COc1ccc(CCNC(=O)c2ccc(Br)o2)cc1Br	none (no result: Calb FLC, Efflux pump inh, TAG inh, MC4R antag cAMP, MC4R barr agon)
N#C/C(=C/c1cn(-c2ccccc2)nc1-c1cccc(S(=O)(=O)N2CCCC2)c1)C(=O)NCc1ccco1	GalR3 antagonist 13.8 (no result: TAG inh) | GalR3 antag conf 23.0 | CNG parental inactive
OCCN1CCN(CC/C=C2/c3ccccc3CSc3ccccc32)CC1	none
CC(C)(C)c1ccc(C(=O)Nc2ccc(Oc3cccnc3)nc2)cc1	GalR3 antagonist 111 | GalR3 antag conf 114 | CNG parental inactive
O=C1NC(Cc2ccccc2)c2nc3ccc(Cl)cc3c(=O)n2-c2cc3ccccc3cc21 (stereo not given)	none (no result: Calb FLC, Efflux pump inh)
CCN1CCN(C(C(=O)NC2CCCCC2)c2cc3ccccc3o2)CC1 (stereo not given)	none (no result: Calb FLC, Efflux pump inh, TAG inh, MC4R antag cAMP, MC4R barr agon)
CN(C)c1ccc(C=c2c3ccccc3n3c2c2c([n+]3C)CCCC2)cc1	GalR3 antagonist 81 (no result: Calb FLC, Efflux pump inh) | GalR3 antag conf 89 | CNG parental inactive
